Bioassay records: PubChem, Broad Institute
Shown are actives, neighbours in structure and some others; about 2.7% of the full set was active somewhere.
F508del corr: CFTR F508del correction in bronchial cells | 0.36% of 350,000 active | activity (quench increase), % at 7.58 µM | CFBE cells, YFP halide quenching; stimulated with forskolin plus potentiator P3; % fluorescence drop versus neutral controls;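 active means mean added fluorescence quench of at least 8% versus neutral control, with both replicates also reaching 8%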;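 further: cells transiently co-express mutant CFTR-F508del with the halide-sensitive YFP; corrector assay measuring rescue of mutant channel to the surface after 24 h compound exposure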
Env fusion inh: HIV envelope-mediated fusion inhibition; 1.1% of 360,000 active; HeLa-JRFL Env/CEM21 cell fusion, luciferase; inhibition, % at 12.3 µM; AID 651610;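 active means mean replicate inhibition score of at least 50 and every replicate individually at or above 50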
S100A4 MyoIIA: blocks human S100A4 binding to myosin IIA peptide. AID 652163. P26447. inhibition, % at 10.7 µM. S100A4/TAMRA-MyoIIA peptide fluorescence polarization. 0.14% of 360,000 active;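 active means mean inhibition of at least 70% across replicates, with every replicate also reaching that level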
Target sequence (P26447 whole entry, looked up): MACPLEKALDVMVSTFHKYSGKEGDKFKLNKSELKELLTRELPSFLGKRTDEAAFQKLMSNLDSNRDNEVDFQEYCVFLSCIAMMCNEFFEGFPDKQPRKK
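assay system = human S100A4 monomer with TAMRA-labelled myosin IIA peptide | also added = labelled myosin peptide probe, 5 nM | incubation = 5 min between mix addition and reading | control set = DMSO and TFP controls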
FGF22 binding: binders of recombinant human FGF22 by thermal shift. Q9HCT0. SYPRO orange fluorescence; percent of sucrose octasulfate shift, DMSO zero. activity (Tm shift, normalised), % at 9.99 µM. 1.5% of 340,000 active;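 active means mean Tm shift, scaled 0 neutral to 100 positive control, at about 1.3% or above, every replicate too, limit read from the data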
Target sequence (Q9HCT0 whole entry, looked up): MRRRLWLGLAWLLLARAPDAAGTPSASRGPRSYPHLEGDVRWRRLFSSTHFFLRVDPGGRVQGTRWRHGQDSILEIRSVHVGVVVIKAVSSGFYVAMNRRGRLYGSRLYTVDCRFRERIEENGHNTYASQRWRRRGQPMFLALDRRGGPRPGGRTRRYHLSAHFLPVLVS
E-sel inducer: induces E-selectin expression in human endothelial cells; P16581; HUVEC E-selectin immunofluorescence imaging; normalized: neutral wells 0, TNF-alpha wells 100; activation, % at 7.58 µM; 0.37% of 260,000 active;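 active means mean E-selectin-positive cell signal at least 10% of the positive control, reached in at least 60% of replicates, without over 20% cell loss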
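Read-out: % PE-positive cells | Test system: HUVEC | Doses: One compound dose added by pin transfer | Buffer or medium: EGM-2 over gelatin coat | Signal: Immunofluorescence imaging | Benchmarks: TNF-alpha, DMSO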
Numbers stand for hits; n = inactive; x = no result given; [ ] = remark or other dose.

SMILES	F508del corr	Env fusion inh	S100A4 MyoIIA	FGF22 binding	E-sel inducer
C[C@@H]1CN([C@H](C)CO)C(=O)c2c(c3ccccc3n2C)-c2ccccc2CO[C@H]1CN(C)Cc1ccncc1	n	x	n	n	n
O=[N+]([O-])c1cccnc1NCc1cccs1	n	n	n	43.3	n
CC(C)OC(=O)CC1C(=O)NCCN1C(=S)NC(=O)c1ccccc1Cl (configuration not stated)	n	n	n	44	x
C[C@@H]1CN([C@H](C)CO)C(=O)c2cc(NC(=O)Nc3ccc4c(c3)OCO4)ccc2O[C@@H]1CN(C)C	n	x	n	n	n
O=[N+]([O-])c1ccc2nc(-c3ccncc3)[nH]c2c1	n	n	n	n	n
CO[C@H]1CN(C)C(=O)c2cc(NC(=O)C3CCOCC3)ccc2OC[C@@H](C)N(Cc2nccs2)C[C@@H]1C	n	x	n	n	n
O=C(CCNC(=O)C1CCN(S(=O)(=O)c2ccccc2)CC1)NCc1cccnc1	n	n	n	43.5	n
CN(C)C(=O)c1cccc(-c2ccc([C@@H]3[C@@H](C#N)N(C(=O)C4CC4)[C@@H]3CO)cc2)c1	n	x	n	n	n
COc1ccc(/C=N/OCC(=O)Nc2cc(C)on2)cc1OC	x	n	n	n	x
Nc1nc(SCC(=O)O)[nH]c(=O)c1NC(=O)c1ccccc1F	n	n	n	43.0	x
CC(NNC(=S)N1CCCCCC1)c1ccc2ccccc2n1 (configuration not stated)	n	68.8	n	n	n
O=C1C=C(c2ccc3ncccc3c2)C[C@@H](c2ccc3c(c2)OCO3)C1	9.8	n	n	n	n
Cc1[nH]nc2c1C(c1cccs1)C1=C(CCCC1=O)N2 (configuration not stated)	n	n	n	43	n
O=C(Nc1nc(COc2ccccc2)cs1)C12CC3CC(CC(C3)C1)C2	x	68	x	x	x
Cc1cc(CSc2ccccc2)ccc1NC(=O)COc1ccccc1C	n	n	n	44.3	x
COC1=CC(=O)c2c(ccc3ncnc(N)c23)C1=O	n	76.2	n	n	x
Cc1noc(C)c1S(=O)(=O)Nc1ccc2c(c1)C(=O)N([C@H](C)CO)C[C@@H](C)[C@@H](CN(C)Cc1ccc3c(c1)OCO3)O2	n	n	n	n	44
O=C1CCCC2=C1C(c1cccs1)Nc1ccccc1N2 (configuration not stated)	x	87	x	x	x
CCCNC(=O)N1C[C@@H](O)COC[C@@H]2O[C@H](CC(=O)N[C@H]3CCN(Cc4ccccc4)C3)CC[C@H]21	n	n	n	n	n
Cc1noc(C)c1NC(=O)N[C@H]1CC[C@H](CCNC(=O)C2CCCC2)O[C@H]1CO	n	n	n	n	n
C[C@@H]1CNC(=O)c2c(C(=O)NCC(=O)OC(C)(C)C)ncn21	n	n	n	43	n
CC(=O)Nc1cccc(-c2ccnc3c2CC(C)(C(=O)NCc2cccs2)O3)c1 (configuration not stated)	9.9	n	n	n	n
COc1cccc(-c2nnc3n2N=C(C(C)(C)C)CS3)c1	x	112	x	x	x
CO[C@@H]1CN(C)C(=O)c2ccc(NC(=O)c3ccccc3F)cc2OC[C@H](C)N(C(C)=O)C[C@@H]1C	n	x	n	n	n
CNC(=O)C[C@H]1CC[C@@H]2[C@@H](COc3ccc(NC(=O)c4ccccc4Cl)cc3C(=O)N2C)O1	n	n	n	n	n
SMILES	F508del corr	Env fusion inh	S100A4 MyoIIA	FGF22 binding	E-sel inducer
COc1ccccc1CC(=O)N1CCN(c2cccc(C(F)(F)F)c2)CC1	x	66	x	x	x
O=C(C[C@H]1CC[C@H]2[C@@H](COC[C@@H](O)CN2Cc2ccncc2)O1)NCc1ccccc1Cl	n	x	n	n	n
CC(C)C[C@H]1CN([C@@H](Cc2ccc(O)cc2)CN2CCC[C@H]2CN2C(=O)C(=O)NC[C@@H]2Cc2ccccc2)C(=O)C(=O)N1CC1CCCCC1	8.4	n	n	n	n
CCOc1cc(/C=N/NC(=O)N/N=C/c2ccc(O)c(OCC)c2)ccc1O	10.8	n	n	n	n
COc1ccc(NC(=O)Nc2ccc3c(c2)C(=O)N([C@@H](C)CO)C[C@@H](C)[C@H](CN(C)C(=O)Nc2ccc(C(F)(F)F)cc2)OCCCC[C@H](C)O3)cc1	n	n	n	n	n
CC1=C(C)C(=O)C(N2CCOCC2)=CC1=O	n	n	n	n	n
COC(=O)CC(NC(=O)c1ccc(C)cc1)c1ccc2c(c1)OCO2 (configuration not stated)	x	n	x	x	x
COc1ccc(CNC(=O)c2cc3c(c(-c4cccc(-c5ccc(C#N)cc5)c4)n2)[C@H](CCO)N([S@@](=O)C(C)(C)C)C3)cc1	n	n	n	n	n
COc1ccc(S(=O)(=O)N(C)C[C@H]2OCCCC[C@H](C)Oc3ccc(NC(=O)Nc4cccc5ccccc45)cc3C(=O)N([C@H](C)CO)C[C@H]2C)cc1	n	n	n	1.7	n
C[C@H]1CN([C@@H](C)CO)C(=O)c2c(c3ccccc3n2C)-c2ccccc2CO[C@@H]1CN(C)C(=O)Nc1cccc(Cl)c1Cl	n	x	n	x	n
CCCC#Cc1cnc2c(c1)C(=O)N([C@@H](C)CO)C[C@@H](C)[C@H](CN(C)C(=O)Nc1ccc(OC)cc1)O2	n	n	n	n	n
CNC(=O)C[C@H]1CC[C@@H]2[C@@H](COc3ccc(NC(=O)c4cnccn4)cc3C(=O)N2C)O1	n	n	x	n	n
C[C@@H]1CN([C@@H](C)CO)C(=O)c2cc(NC(=O)Cc3ccccc3)ccc2O[C@@H]1CN(C)S(=O)(=O)c1ccc(Cl)cc1	n	n	n	n	n
CCC(CC)NC(=O)c1nn(Cc2ccccc2)c(=O)c2ccccc12	n	n	n	n	x
Cc1ccc(C(=O)O/N=C(\N)c2ccccn2)c(Cl)c1	n	85	n	n	n
C[C@H]1CN([C@@H](C)CO)C(=O)c2cc(NC(=O)Nc3ccc4c(c3)OCO4)ccc2O[C@H]1CN(C)S(=O)(=O)c1ccccc1	n	n	n	n	n
CC(C)NC(=O)N(C)C[C@H]1OCCCC[C@@H](C)Oc2ccc(NC(=O)CCC(F)(F)F)cc2C(=O)N([C@@H](C)CO)C[C@H]1C	n	n	n	n	n
COc1ccc2c3c([nH]c2c1)[C@@H](CO)N(C(=O)C1CCCC1)CC31CN(Cc2cccc(F)c2)C1	n	x	x	n	n
C[C@H](CO)N1C[C@H](C)[C@H](CN(C)Cc2ccc(Oc3ccccc3)cc2)Oc2c(NC(=O)c3ccc(-c4nccs4)cc3)cccc2C1=O	n	x	n	n	n
COc1ccc(N(CC(=O)Nc2cccnc2)S(C)(=O)=O)cc1	n	n	n	43	x
CCCCn1nc(CC(=O)O)c2ccccc2c1=O	x	n	x	x	x
CCc1nc2c(OCc3ccc(C(F)(F)F)cc3)cccn2c1N(C)C(=O)c1ccc(C)cc1	n	56.7	n	n	n
